Experimental data taken from PMC2933425 (Journal of medicinal chemistry, 2010).
Read-outs that look alike come from different tables or passages of the source. Marks after values point to notes of the source that are not given here.

Columns and labels:
HeLa cells [1] = assay type: cell-based, human; details: 1 μM bacteriochlorin, 24 h
Procedure, shortened: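 HeLa cells in 35 mm dishes, attached overnight, then given 1 μM test compound in complete medium for 24 h. After a PBS wash, 5 μg/mL LysoTracker green DND-26, MitoTracker green FM or ER-Tracker green was added for 30 min at 37 °C. Cells were washed again and imaged 5–10 min later by confocal microscopy: 488 nm argon excitation, probe emission 515 ± 10 nm, compound emission >580 nm, 63× water lens. Red/green overlays scored for overlap.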

[2] = test system: HeLa human cervical cancer cells; experiment: In vitro PDT toxicity on HeLa cells after illumination; assay type: cell-based; details: for phototoxicity per unit uptake (in words) / LD50 (least active compounds) / incubation period needed to exert PDT toxicity (time-course): HeLa; for phototoxicity per unit uptake (in words): normalized to the same uptake level; for LD50: 24 h; for LD50 (least active compounds): 10 J/cm^2 of 732 nm laser; for incubation period needed to exert PDT toxicity (time-course): 0.5 μM, various incubation times, 10 J/cm^2 of 732 nm light
[3] = Photophysical measurements; assay type: physicochemical; details: for Θ f (fluorescence quantum yield) / τS (lifetime of the lowest singlet excited state): Ar-purged methanol; for τS (lifetime of the lowest singlet excited state): fluorescence detection; for Qy(0,0) absorption fwhm / Qy(0,0) absorption λ / Qy(0,0) fluorescence fwhm / Qy(0,0) fluorescence λ: aerated methanol; for Φisc (triplet-excited-state quantum yield, measured directly): Ar-purged solutions; for kic (rate constant for internal conversion of the lowest singlet excited state to the ground state): printed as (x ns)^−1, from Φisc, Φf and τS
[4] = test system: HeLa human cervical cancer cells; details: 24 h, 10 μM
HeLa cells [5] = experiment: Cellular uptake into HeLa cells; assay type: cell-based, human; details: 24 h, highest concentration (20.5 μM)
Procedure, shortened: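 HeLa cells in RPMI with 10% heat-inactivated FBS, seeded at 5000/well and grown 24 h, then exposed 24 h to test compound diluted in complete medium. Cells rinsed with warm PBS, lysed in SOLVABLE 2 h at 37 °C. Lysate fluorescence read at ex 402/em 730 nm against per-compound calibration curves in SOLVABLE. Protein by BCA with BSA standards. Expressed as nmol per mg protein; three experiments.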

[6] = cited from earlier work
[7] = test system: HeLa human cervical cancer cells; experiment: Dark toxicity on HeLa cells; details: no light, at 10 μM
[8] = Ar-purged 2-methyltetrahydrofuran
[9] = freeze–pump–thaw degassed methanol

Row | SMILES | phototoxicity per unit uptake (in words) [2] | τT (lifetime of the lowest triplet excited state) [3, 8] [μs] | Θ f (fluorescence quantum yield) [3] | τS (lifetime of the lowest singlet excited state) [3] [ns] | Qy(0,0) absorption fwhm [3] [nm] | Qy(0,0) absorption λ [3] [nm] | Qy(0,0) fluorescence fwhm [3] [nm] | Qy(0,0) fluorescence λ [3] [nm] | uptake level (in words) (HeLa cells [5]) | LD50 [2] [nM] | other results
1 | CC1(C)Cc2cc3[nH]c(cc4nc(cc5[nH]c(cc1n2)cc5CN(CCO)CCO)CC4(C)C)cc3CN(CCO)CCO [Compound 6] | high values | 190 | 0.095 | 3.8 | 18 | 718 | 23 | 724 | Intermediate uptake levels |  | overlap with endoplasmic reticulum probe (ER-Tracker) (HeLa cells [1]): good overlap; dark toxicity level [4]: ~50%
2 | CC1(C)Cc2cc3[nH]c(cc4nc(cc5[nH]c(cc1n2)cc5C(=O)N(CCN)CCN)CC4(C)C)cc3C(=O)N(CCN)CCN [Compound 9] | much lower values |  | 0.12 | 3.5 | 19 | 729 | 24 | 735 | low uptake | 800 | Φisc (triplet-excited-state quantum yield, measured directly) [3]: 0.57; τT (lifetime of the lowest triplet excited state) ([3]; freeze–pump–thaw degassed ethanol): 54 ^l μs; kic (rate constant for internal conversion of the lowest singlet excited state to the ground state) [3]: 11.4 (ns)^−1
3 | COCCOCCOCCOCCNCc1cc(CNCCOCCOCCOCCOC)cc(-c2c3nc(cc4[nH]c(cc4-c4ccc(C)cc4)c(OC)c4nc(cc5[nH]c2cc5-c2ccc(C)cc2)C(C)(C)C4)C(C)(C)C3)c1 [Compound 1] |  |  |  |  | 21 | 732 |  |  | Low to intermediate uptake | 500 | 
4 | CC1(C)Cc2cc3[nH]c(cc4nc(cc5[nH]c(cc1n2)cc5C(=O)/C=C/c1cc(O)cc(O)c1)CC4(C)C)cc3C(=O)/C=C/c1cc(O)cc(O)c1 [Compound 11] |  | 78 | 0.021 | 3.4 | 35 | 781 | 40 | 800 | low uptake | 200 | 
5 | CC1(C)Cc2cc3[nH]c(cc4nc(cc5[nH]c(cc1n2)cc5C(=O)N1CC[N+](C)(C)CC1)CC4(C)C)cc3C(=O)N1CC[N+](C)(C)CC1.[Cl-].[Cl-] [Compound 10] | much lower values |  | 0.12 | 3.8 | 21 | 731 | 28 | 740 | low uptake |  | τT (lifetime of the lowest triplet excited state) [3, 9]: 100 ^k μs
6 | COCCN(CCOC)C(=O)c1cc2cc3nc(cc4[nH]c(cc5nc(cc1[nH]2)CC5(C)C)cc4C(=O)N(CCOC)CCOC)CC3(C)C [Compound 12] | high values | 105 | 0.10 | 3.3 | 20 | 727 | 27 | 733 | highest uptake |  | 
7 | CC[C@H]1c2cc3[nH]c4c(c3C)C(=O)[C@H](C(=O)OC)c4c3nc(cc4[nH]c(cc(n2)[C@@H]1C)c(C(C)=O)c4C)[C@@H](C)[C@@H]3CCC(=O)OC/C=C(\C)CCC[C@H](C)CCC[C@H](C)CCCC(C)C [bacteriopheophytin a] |  |  |  |  |  |  |  |  |  |  | yield of the lowest triplet excited state [6]: 0.54
8 | CC1(C)Cc2cc3[nH]c(cc4nc(cc5[nH]c(cc1n2)cc5C(=O)O)CC4(C)C)cc3C(=O)O [Compound 7] |  | 70 | 0.077 | 3.7 | 26 | 734 | 19 | 742 | lowest uptake | 4000 | LD50 (least active compounds) [2]: > 1 µM
9 | CC1(C)Cc2cc3[nH]c(cc4nc(cc5[nH]c(cc1n2)cc5C#CC[N+](C)(C)C)CC4(C)C)cc3C#CC[N+](C)(C)C.[Cl-].[Cl-] [Compound 5] | much lower values |  | 0.11 | 3.8 | 16 | 749 | 22 | 754 | Intermediate uptake levels |  | LD50 (least active compounds) [2]: > 1 µM; τT (lifetime of the lowest triplet excited state) [3, 9]: 104 ^k μs; dark toxicity level [7]: ~50%
10 | C1=Cc2nc1c(-c1ccccc1)c1nc(c(-c3ccccc3)c3ccc([nH]3)c(-c3ccccc3)c3ccc([nH]3)c2-c2ccccc2)C=C1 [free base tetraphenylporphyrin, tetraphenylporphyrin] |  |  |  |  |  |  |  |  |  |  | Φf of fluorescence standard ([6]; in toluene ref 33): 0.090
11 | CC1(C)Cc2cc3[nH]c(cc4nc(cc5[nH]c(cc1n2)cc5-c1cc(O)cc(O)c1)CC4(C)C)cc3-c1cc(O)cc(O)c1 [Compound 4] | high values | 190 | 0.12 | 3.7 | 21 | 732 | 26 | 737 |  |  | overlap with endoplasmic reticulum probe (ER-Tracker) (HeLa cells [1]): high degree of localization; incubation period needed to exert PDT toxicity (time-course) [2]: most rapid toxicity; Φisc (triplet-excited-state quantum yield, measured directly) [3]: 0.41; kic (rate constant for internal conversion of the lowest singlet excited state to the ground state) [3]: 7.7 (ns)^−1
12 | CC1(C)Cc2cc3[nH]c(cc4nc(cc5[nH]c(cc1n2)cc5-c1cc(OCCO)cc(OCCO)c1)CC4(C)C)cc3-c1cc(OCCO)cc(OCCO)c1 [Compound 3] | high values | 159 | 0.15 | 3.0 | 19 | 732 | 24 | 738 |  |  | 
13 | CC1(C)Cc2cc3[nH]c(cc4nc(cc5[nH]c(cc1n2)cc5C(=O)NCCN)CC4(C)C)cc3C(=O)NCCN [Compound 8] | much lower values |  | 0.13 | 4.0 | 23 | 742 | 25 | 750 | Intermediate uptake levels | 3000 | overlap with endoplasmic reticulum probe (ER-Tracker) (HeLa cells [1]): hardly any overlap; incubation period needed to exert PDT toxicity (time-course) [2]: longest incubation times; LD50 (least active compounds) [2]: > 1 µM; τT (lifetime of the lowest triplet excited state) [3, 9]: 77 ^k μs
14 | CC1(C)Cc2cc3ccc(cc4nc(cc5ccc(cc1n2)[nH]5)CC4(C)C)[nH]3 [8,8,18,18-tetramethylbacteriochlorin, reference compound] |  |  |  |  |  |  |  |  |  |  | Φf of fluorescence standard ([3]; Ar-purged toluene, Soret and Qx excitation): 0.125
